Measured values from paper PMC3985758 (ACS Chemical Biology, 2014).

How the values were obtained:
[1] = known aggregators; not among compounds measured by DLS here; cited from earlier work
[2] = system: T47D ductal carcinoma cell line; assay: Concentration-response proliferation assay, colloidal vs monomeric formulation; type: cell-based
Procedure, shortened: (§1)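 Cells seeded at 10,000 cells/cm2 and left to adhere overnight, then dosed in RPMI 1640 with 10% charcoal-stripped FBS. Colloidal formulation: DMSO stock diluted 1000-fold into medium (0.1% DMSO). Monomeric formulation: stock diluted 10-fold in DMSO, then into medium giving 1% DMSO and 0.025% v/v polysorbate 80. Vehicle controls made the same way. Medium refreshed every 12 h over 72 h; cells washed; proliferation by MTS or DAPI nuclei counts, relative to untreated.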

MDA-MB-231 cells = assay: Concentration-response proliferation assay; type: cell-based
Procedure, shortened: as §1

MCF7 cells = conditions: cited from earlier work
MCF7 = assay: Concentration-response proliferation assay, colloidal vs monomeric formulation; type: cell-based
Procedure, shortened: as §1

BT474 = assay: as above; type: cell-based
Procedure, shortened: as §1

SMILES: C[C@@H](Oc1cc(-c2cnn(C3CCNCC3)c2)cnc1N)c1c(Cl)ccc(F)c1Cl [Crizotinib, crizotinib]
- CAC (critical aggregation concentration) [1]: 19.3 µM
- concentration at which antiproliferative activity is lost [2]: 10 µM

SMILES: CNC(=O)c1cc(Oc2ccc(NC(=O)Nc3ccc(Cl)c(C(F)(F)F)c3)cc2)ccn1 [Sorafenib, sorafenib]
- CAC (critical aggregation concentration) [1]: 3.5 µM
- inhibition of cell proliferation (MDA-MB-231 cells; 10 μM, colloidal formulation (0.1% DMSO, no UP 80), 72 h): almost entirely eliminated
- inhibition at 10 µM (MDA-MB-231 cells; Homo sapiens, MDA-MB-231, 72 h, read-out: inhibition of proliferation): ~90%
- concentration at which loss of activity is observed (MDA-MB-231 cells; colloidal formulation, MDA-MB-231): ≥ 10 µM

SMILES: O=c1c(-c2ccc(O)cc2)coc2cc(O)cc(O)c12 [Genistein]
- concentration of maximum activity of bell-shaped curve (MCF7 cells): 50 µM

SMILES: C[C@]12CC[C@@H]3c4ccc(O)cc4C[C@@H](CCCCCCCCC[S+]([O-])CCCC(F)(F)C(F)(F)F)[C@H]3[C@@H]1CC[C@@H]2O (stereo partly drawn) [Fulvestrant]
- concentration at which loss of activity is observed (MCF7): ≥ 1 µM
- concentration at which loss of activity is observed (BT474): ≥ 1 µM
